Reference: ChEMBL document CHEMBL4513216, “Probing the Open Global Health Chemical Diversity Library for Multistage-Active Starting Points for Next-Generation Antimalarials” (ACS Infect Dis, 2020)

Assay: Toxicity liver stage against HepG2, at 10uM
Assay type: cell-based
Set-up: test concentration 10 uM, cell line HepG2-A16-CD81EGFP
Conditions: human, HepG2-A16-CD81EGFP cells; read-out: INHIBITION
Summary of the method: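 Uninfected HepG2-A16-CD81EGFP cells, 3 × 10^3 per well, 1536-well, plated on prespotted compound at 10 μM final, parasite-free screening media added to match infected plates; puromycin 10 μM positive, DMSO 0.5% negative; run in parallel with 48 h PbLuc assay at 37 °C, 5% CO2; viability by CellTiter-Glo luminescence, normalized to controls.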

SMILES	cytotoxicity at 10 µM
COc1ccc(C(=O)N2CC[C@@]3(O)CCCC[C@H]3C2)cc1OC	-43.4%
Nc1nnc(CCCn2nnc(-c3ccccc3F)n2)s1	-1.67%
CNC(=O)CCc1cccc(C2CCCN(c3cc(C)ncn3)C2)n1 (stereo unspecified)	1.58%
CN1CCN([C@@H]2CN(C(=O)c3cc4cccc(F)c4[nH]3)C[C@H]2O)CC1	-6.81%
CCn1nccc1CN(C)C(=O)Cn1nc(C)c(C)c1C	0.66%
Cn1nc(C2CNCCO2)cc1CCOc1ccc(C(F)(F)F)cc1 (stereo unspecified)	-7.54%
CC1Cc2ccccc2N1C(=O)Cn1nc(-c2cccs2)ccc1=O (stereo unspecified)	-9.08%
Cc1cc2c(=O)n3c(nc2s1)CCN(C(=O)c1nn(C)cc1Cl)CC3	16.6%
CNC(=O)CN1CCC2(CC1)C[C@@H](O)[C@H](c1ccccc1)NC2=O	-32.2%
CCCc1ncc(CNC2(c3ccc(Cl)cc3)CC2)cn1	-31.6%
Cc1nc(Nc2ncccn2)cc(C2CCN(CC(C)C)C2)n1 (stereo unspecified)	-16.1%
Cc1cccnc1C(=O)N1CCC(Cc2cnc3[nH]ccc3c2)CC1	1.85%
CC1CC(NS(=O)(=O)c2ccc(C(F)(F)F)nc2)C1 (stereo unspecified)	23.1%
CN(C)C(CNC(=O)OCC(F)(F)F)c1ccsc1 (stereo unspecified)	-44.4%
CCN(Cc1cccs1)S(=O)(=O)N(C)C(C)C	-49%
COc1ccc(Oc2ncccc2NC(=O)N2CCOC(C)C2)cc1 (stereo unspecified)	2.65%
COc1cc(CN2CCC(NC(=O)c3cccn3C)C2)cc(OC)c1 (stereo unspecified)	-12.6%
N#Cc1c(F)cccc1Nc1cnn(CC(O)CN2CCOCC2)c1 (stereo unspecified)	-1.47%
Cc1ccc(NC(=O)c2nc(N3CCCCC3)ncc2Cl)cc1I	-0.906%
CCN1CCN(c2ccc(F)cc2C(C)NCc2ccccn2)CC1 (stereo unspecified)	7.96%
Cn1ccnc1CC1CCCN(C(=O)NCCOc2cccnc2)C1 (stereo unspecified)	-5.19%

SMILES	cytotoxicity at 10 µM
CN1CCCN(S(C)(=O)=O)c2cc(F)ccc21	-2.24%
Oc1ccc(N2CCN(Cc3ccc(F)cc3Br)CC2)cc1	-13.2%
Cc1csc(CNC(=O)NC(C)c2ccc3c(c2)OCCO3)n1 (stereo unspecified)	-5.72%
Cc1noc(NS(=O)(=O)c2ccc(Cl)s2)c1C	5.3%
O=C1CCc2cc(S(=O)(=O)NC(=O)c3ccc4c(c3)CCO4)ccc2N1	-17.7%
CN(C)S(=O)(=O)c1ccc(CNC(=O)C2CC2)cc1	7.04%
COCCN(CCOC)C(=O)c1ccc(Cn2nc(C)cc2C)cc1	-5.15%
CC(C)CCS(=O)(=O)N1CCCC(c2nncn2C(C)C)C1 (stereo unspecified)	5.04%
N#Cc1ccc(NC(=O)N2CCCCC2CN2CCCC2=O)cc1 (stereo unspecified)	4.65%
O=C(c1ccc2c(c1)[nH]c(=O)n2C1CCCC1)N1CC(O)C1	-53.5%
Cn1c(=O)ccn(CC(=O)N2CCCC(n3cccn3)C2)c1=O (stereo unspecified)	-8.92%
CN(Cc1ccccc1F)C(=O)c1ccoc1	11.3%
COc1ccc(CNC(C)c2cccc(Cl)c2)c(OC)c1OC (stereo unspecified)	14%
COCC1c2nnn(C)c2CCN1C(=O)c1ccc(OC)c(F)c1 (stereo unspecified)	-105%
CCOCC1CN(CC2CCC2)Cc2nnn(CC3CC3)c21 (stereo unspecified)	12.7%
Cn1cccc1C(=O)N1C[C@H](OCC2CCOCC2)[C@H]2COC[C@H]21	-109%
c1ccc(-c2nnn3c2COC(CNCC2CCOCC2)C3)cc1 (stereo unspecified)	11%
Cc1ncoc1C(=O)N1C[C@H]2CCC[C@@]2(COCC2CCOCC2)C1	0.23%
CN(C)C(C(=O)N1CCN(CCn2cccc2)CC1)c1cccc(F)c1 (stereo unspecified)	-22.8%
O=C(NCCCOc1cccnc1)c1cn(CCc2ccccc2)nn1	-0.977%
OCCN1CCN(Cc2cnc3c(-c4ccccc4)cnn3c2)CC1	-2.72%

SMILES	cytotoxicity at 10 µM
CCc1ccc(CN(C)C(=O)C(c2ccccc2F)N(C)C)nc1 (stereo unspecified)	4.03%
COCCN1CCCC2(CCN(c3cccc(C(F)(F)F)n3)C2)C1=O (stereo unspecified)	3.84%
COc1cccc2c1OCC(C(=O)N1Cc3ccccc3C1)C2 (stereo unspecified)	3.16%
O=C(NCc1csc2ccc(Cl)cc12)c1cc2n(n1)CCNC2	-0.699%
CCc1ccccc1CN1CC[C@@]2(O)CCN(S(=O)(=O)N(C)C)C[C@H]2C1	-2.19%
COCc1cc(CNC(=O)c2c(C)c(C)cc(C)c2C)n[nH]1	-6.65%
O=S(=O)(NCc1ccccc1)Nc1ccc(-n2ccnc2)cc1	7.03%
O=C1CC(NCc2ccncc2)CN1CCc1cccc(Cl)c1 (stereo unspecified)	-127%
NCC1CCCCN1Cc1cc(O)c2cccc(F)c2n1 (stereo unspecified)	-18.2%
CN(C)Cc1cc(-c2nccn2CCn2cccn2)ccc1O	-50.5%
CCOC(=O)c1coc(N2CCN(Cc3ccc(C)cc3)C(=O)C2)n1	-0.0261%
CN(Cc1cccnc1)CC1(O)CCCN(CC(C)(C)C)C1=O (stereo unspecified)	3.09%
Cc1ccoc1C(=O)N1CCNCC1C(=O)NCc1ccncc1 (stereo unspecified)	6.03%
CCCn1ncc(C2CC(=O)NCc3nc4sc(C)cn4c32)c1C (stereo unspecified)	-10.8%
O=C(CCc1nc(Cl)n[nH]1)NC1CCCN(CC2CCCCC2)C1 (stereo unspecified)	-11.4%
O=C1NC[C@@]2(C(=O)O)CN(Cc3cccc(C(F)(F)F)c3)C[C@@H]12	-8.58%
CN1CCCC(Cc2cncc(Br)c2)CC1 (stereo unspecified)	-5.95%
Cn1ccnc1CN1CCN(CCOc2ccccc2C#N)CC1	-14.9%
COc1cccc(CN2CCN(C(=O)CN3CCOCC3)CC2)n1	-5.7%
COc1cccc(C(=O)NS(=O)(=O)c2cccc(C#N)c2)c1OC	-8.06%
Cc1cc(C)n(CC2CCCN2C(=O)c2ccc(C(N)=O)cn2)n1 (stereo unspecified)	-3.87%

SMILES	cytotoxicity at 10 µM
Cc1cnc(CN(C)C2CCN(CCn3cc(C#N)cn3)C2)o1 (stereo unspecified)	-5.45%
Cc1nn(C)c(C)c1C1CCCN1CC(=O)Nc1ccncc1 (stereo unspecified)	-5.53%
Cc1ccn(-c2cccc(C(=O)N3CCCC(n4ccnc4C)C3)c2)n1 (stereo unspecified)	-14.2%
O=C(CCN1CCOC(Cn2cccn2)C1)NC1CCCC1 (stereo unspecified)	4.98%
Cc1nc(C(=O)N2CCC(Nc3cccnn3)CC2)cs1	6.74%
COc1ccc(CC(=O)N2CCC[C@@H](N)[C@@H]2c2ccccc2F)cc1	2.49%
O=C(Nc1nc2c(s1)CNCC2)NC1CCCC1	-2.37%
COc1ccc(CN2CCn3c(CO)nnc3C2)cc1CN1CCCC1	-24.5%
CNCC1CCC(c2cc(CN(C)S(=O)(=O)N(C)C)n(C)n2)CC1 (stereo unspecified)	-1.33%
c1cnc(N2CCCC3(CCN(c4ncccn4)C3)C2)nc1 (stereo unspecified)	-151%
O=C(NC1CC1)[C@H]1C[C@@H]2CCN(CCc3ccccc3)C[C@H]2O1	6.46%
c1cc(CNCc2ccnc(N3CCCC3)c2)c2c(c1)OCCO2	3.64%
CNC(=O)c1cc2c(nc1N(C)C)CCN(S(=O)(=O)N(C)C)CC2	-138%
Cc1cccc(N2CCOCC3(C2)CN(c2cnn(C)c2)C(=O)CO3)n1 (stereo unspecified)	-0.136%
c1cncc(COCC2CC[C@H]3[C@H]2OCCN3Cc2ccoc2)c1 (stereo partly specified)	1.2%
CC(C)N(C)Cc1cncc2c1CCN(CC1CC1)C2	-102%
O=C1OCCN1CC(=O)N1C[C@@H]2CC[C@H]1CN(C(=O)c1ccccn1)C2	13.5%
O=C(Cc1cccs1)N1C[C@H]2CC[C@@H](C1)N(Cc1ccccn1)C2=O	1.07%
